For series [1], the target named is Integrin alpha-IIb/beta-3 (Homo sapiens, UniProt P05106+P08514). The series can be described thus: Tested for inhibition of the binding of fibrinogen to purified human GPIIb-IIIa in a 96-well format (ELISA assay). The series is classed as protein-complex assay. The gist of the method: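 Purified GPIIb-IIIa or vitronectin receptor, 0.5 μg/well, coated overnight at 4 °C, BSA-blocked. Compound plus 10 nM biotinylated ligand added in triplicate, 2 h at room temperature, pH 7.4 Tris with CaCl2 and BSA.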
Integrin alpha-IIb/beta-3, sequence (P05106 27-788 limits assumed): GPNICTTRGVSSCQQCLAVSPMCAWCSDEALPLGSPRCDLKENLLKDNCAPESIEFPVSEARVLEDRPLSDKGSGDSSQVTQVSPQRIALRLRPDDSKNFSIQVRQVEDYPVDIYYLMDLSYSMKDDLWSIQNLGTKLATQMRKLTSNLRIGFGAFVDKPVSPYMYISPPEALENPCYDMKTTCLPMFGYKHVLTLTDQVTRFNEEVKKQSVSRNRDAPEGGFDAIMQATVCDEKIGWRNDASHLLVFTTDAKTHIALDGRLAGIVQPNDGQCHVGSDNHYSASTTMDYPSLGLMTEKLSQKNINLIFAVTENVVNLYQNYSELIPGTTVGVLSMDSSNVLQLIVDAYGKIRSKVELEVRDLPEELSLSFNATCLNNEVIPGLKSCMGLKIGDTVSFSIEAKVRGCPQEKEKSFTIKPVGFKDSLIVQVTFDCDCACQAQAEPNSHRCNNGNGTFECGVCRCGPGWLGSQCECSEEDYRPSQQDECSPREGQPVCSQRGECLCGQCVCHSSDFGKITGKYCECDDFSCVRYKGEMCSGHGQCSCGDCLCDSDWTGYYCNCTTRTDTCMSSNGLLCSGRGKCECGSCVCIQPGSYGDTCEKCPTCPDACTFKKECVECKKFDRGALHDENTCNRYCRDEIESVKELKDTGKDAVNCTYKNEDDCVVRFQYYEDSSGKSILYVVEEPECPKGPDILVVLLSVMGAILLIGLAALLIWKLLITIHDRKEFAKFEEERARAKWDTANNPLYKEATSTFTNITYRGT
Integrin alpha-IIb/beta-3, sequence (P08514 32-887 limits assumed): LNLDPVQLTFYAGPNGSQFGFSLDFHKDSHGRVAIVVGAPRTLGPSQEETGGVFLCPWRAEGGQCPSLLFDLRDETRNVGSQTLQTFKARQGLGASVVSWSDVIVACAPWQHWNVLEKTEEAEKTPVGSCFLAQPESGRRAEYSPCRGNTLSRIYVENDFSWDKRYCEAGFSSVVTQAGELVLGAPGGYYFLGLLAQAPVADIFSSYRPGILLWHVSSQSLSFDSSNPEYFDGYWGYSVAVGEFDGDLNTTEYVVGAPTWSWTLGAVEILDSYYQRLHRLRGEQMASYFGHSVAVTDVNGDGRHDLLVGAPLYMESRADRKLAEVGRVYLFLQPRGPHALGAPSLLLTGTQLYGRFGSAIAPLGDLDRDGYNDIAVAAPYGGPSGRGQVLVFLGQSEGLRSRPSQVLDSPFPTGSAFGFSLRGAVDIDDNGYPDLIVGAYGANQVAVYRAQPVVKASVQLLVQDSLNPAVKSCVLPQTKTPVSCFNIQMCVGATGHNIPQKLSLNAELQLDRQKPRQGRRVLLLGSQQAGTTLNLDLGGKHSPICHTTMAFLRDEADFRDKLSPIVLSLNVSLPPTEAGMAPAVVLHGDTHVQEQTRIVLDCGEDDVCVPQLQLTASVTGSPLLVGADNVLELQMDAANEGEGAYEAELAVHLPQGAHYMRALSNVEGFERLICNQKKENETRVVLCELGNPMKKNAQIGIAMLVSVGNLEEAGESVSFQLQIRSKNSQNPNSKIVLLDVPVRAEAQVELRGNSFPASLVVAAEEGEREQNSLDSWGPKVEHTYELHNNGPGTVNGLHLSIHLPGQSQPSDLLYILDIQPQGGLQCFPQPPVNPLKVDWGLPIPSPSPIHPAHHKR
Integrin alpha-IIb/beta-3, sequence (P08514 891-1039 limits assumed): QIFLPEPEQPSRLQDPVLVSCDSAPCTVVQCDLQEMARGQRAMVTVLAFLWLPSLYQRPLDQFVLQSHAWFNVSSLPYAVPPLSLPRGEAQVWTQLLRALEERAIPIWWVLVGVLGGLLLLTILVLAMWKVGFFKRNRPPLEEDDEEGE
For orientation: In an ELISA, binding on a coated surface is turned into a signal by an enzyme label.

Series [2] can be described thus: (§1) Area under curve was determined after oral administration in rats. As to conditions: rat, in vivo. The series is classed as ADME, organism-based. The arrangement: concentration or dose not given beside the values. The gist of the method: (§2)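 Sprague Dawley rats instrumented 2 days before, conscious; prodrug in water given orally and free acid in 50% PEG-300 intravenously, 1 mg/kg each, six rats per group. Serial blood sampling on EDTA or citrate; plasma deproteinized with acetonitrile plus internal standard, filtered. AUC, Cmax and t1/2β from mean concentration–time curves; F = oral AUC / iv AUC.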

The subject of series [3] is Mus musculus. The series can be described thus: Compound was tested for bleeding time in mice at a dose of 50 mg/kg vs DMSO (vehicle). The format is functional. In short, it runs like this: (§3)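 Anesthetized female C57/bl mice given an iv tail-vein bolus in 10% DMSO in water (~150 μL); vehicle controls received DMSO. Tail transected 2 mm from the tip and immersed in 37 °C normal saline. Bleeding time recorded to cessation of flow by visual inspection, up to 900 s.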

The subject of series [4] is Mus musculus. Briefly: Compound was tested for bleeding time in mice at a dose of 100 mg/kg vs DMSO (vehicle). The format is functional. In short, it runs like this: as §3
For series [5], the system named is Mus musculus. The series can be described thus: Compound was tested for bleeding time in mice at a dose of 10 mg/kg vs DMSO (vehicle). The series is classed as functional. In short, it runs like this: as §3
In series [6] the test system is Mus musculus. Briefly: Compound was tested for bleeding time in mice at a dose of 40 mg/kg vs DMSO (vehicle). The series is classed as functional. In short, it runs like this: as §3
The nature of series [7]: as §1. As to conditions: rat, in vivo. The format is ADME, organism-based. The gist of the method: as §2
The species named for a further series is Canis familiaris. Briefly: Clearance of the drug was measured in the plasma of dog. The series is classed as ADME, organism-based, Canis lupus familiaris. The conditions noted are these: in vivo. The gist of the method: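 Fasted male beagle dogs (n = 4): prodrug at 1 mg/kg orally, active drug intravenously. Plasma drug measured by LC/MS/MS. t1/2β from the linear portion of the log concentration–time curve; Vz = dose/(AUCINF·λz); F corrected for molecular weight and dose differences.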

A short description of series [8]: Clearance of the drug was measured in cynomolgus. The series is classed as ADME. The conditions noted are these: cercopithecidae, in vivo; read-out: CI. The gist of the method: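 Fasted, chair-restrained cynomolgus monkeys. Active acid given as a 15 min iv infusion in 50% PEG-300 diluted with plasmalyte; prodrug given a week later in water by nasogastric tube to the same animals. EDTA plasma sampled over 0–48 h and assayed by LC/MS/MS. t1/2β taken from the terminal log-linear phase; Vz = dose/(AUCINF·λz); F corrected for molecular weight and dose.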

The nature of series [9]: Inhibition of Human umbilical vein endothelial cells (HUVEC) adhesion to fibronectin. The format is cell-based.
Another series deals with Integrin alpha-V/beta-3 (Homo sapiens, UniProt P05106+P06756). The series can be described thus: Inhibition of vitronectin binding to Vitronectin receptor (alpha V beta 3). The format is protein-complex assay. In short, it runs like this: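 Purified GPIIb-IIIa or vitronectin receptor, 0.5 μg/well, coated overnight at 4 °C, BSA-blocked. Compound plus 10 nM biotinylated ligand added in triplicate, 2 h at room temperature, pH 7.4 Tris with CaCl2 and BSA. Detected by anti-biotin alkaline phosphatase conjugate, read at 405 nm; BSA-well binding subtracted; IC50 from three experiments.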
Integrin alpha-V/beta-3, sequence (P05106 27-788 limits assumed): as the sequence (P05106 27-788 limits assumed) above
Integrin alpha-V/beta-3, sequence (P06756 31-889 limits assumed): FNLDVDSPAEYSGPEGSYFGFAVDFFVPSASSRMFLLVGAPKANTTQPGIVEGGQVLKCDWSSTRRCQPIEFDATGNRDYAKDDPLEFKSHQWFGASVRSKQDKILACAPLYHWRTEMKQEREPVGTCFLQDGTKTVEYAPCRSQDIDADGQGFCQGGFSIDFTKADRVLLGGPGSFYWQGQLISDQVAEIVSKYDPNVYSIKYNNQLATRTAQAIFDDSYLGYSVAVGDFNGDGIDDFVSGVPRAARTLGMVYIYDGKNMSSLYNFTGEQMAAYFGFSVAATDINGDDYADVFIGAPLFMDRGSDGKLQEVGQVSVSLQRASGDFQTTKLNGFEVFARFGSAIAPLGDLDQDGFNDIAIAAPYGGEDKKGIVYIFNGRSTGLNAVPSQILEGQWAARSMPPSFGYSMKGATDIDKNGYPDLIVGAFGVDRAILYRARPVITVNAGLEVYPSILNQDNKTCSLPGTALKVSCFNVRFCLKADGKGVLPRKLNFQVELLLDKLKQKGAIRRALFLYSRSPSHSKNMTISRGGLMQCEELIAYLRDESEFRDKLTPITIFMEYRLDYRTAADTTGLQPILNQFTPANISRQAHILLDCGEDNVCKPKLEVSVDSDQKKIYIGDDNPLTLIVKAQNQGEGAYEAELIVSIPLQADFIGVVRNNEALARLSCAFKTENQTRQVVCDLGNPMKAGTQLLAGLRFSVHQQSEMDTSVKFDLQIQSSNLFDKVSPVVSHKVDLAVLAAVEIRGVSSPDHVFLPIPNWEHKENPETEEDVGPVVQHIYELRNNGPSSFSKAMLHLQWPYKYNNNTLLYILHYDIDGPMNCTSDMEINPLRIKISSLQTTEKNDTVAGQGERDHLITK
Integrin alpha-V/beta-3, sequence (P06756 891-1048 limits assumed): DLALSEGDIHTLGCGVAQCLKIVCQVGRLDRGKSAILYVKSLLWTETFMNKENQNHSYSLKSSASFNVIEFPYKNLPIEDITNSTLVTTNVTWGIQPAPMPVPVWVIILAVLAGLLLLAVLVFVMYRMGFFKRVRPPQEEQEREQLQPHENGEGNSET

Series [10] can be described thus: Inhibition of Human umbilical vein endothelial cells (HUVEC) adhesion to Vitronectin. The series is classed as cell-based.
The species entered for a further series is Rattus norvegicus. Briefly: Bioavailability in rat. The series is classed as ADME, organism-based. As to conditions: in vivo. In short, it runs like this: as §2
Series [11] in a line: Inhibition of Human umbilical vein endothelial cells (HUVEC) adhesion to vitronectin. The format is cell-based.

Experimental findings from ChEMBL document CHEMBL1137087, “Discovery of novel 2,8-diazaspiro[4.5]decanes as orally active glycoprotein IIb-IIIa antagonists” (J Med Chem, 2004) are described below.

“And” between values parts separate entries of the source, which are not always exact repeats. Equal values may be shown once.

Take `Cc1ccc(S(=O)(=O)N[C@@H](CNC(=O)N2CCC3(CC2)C(=O)N(c2ccc(C(=N)N)cc2)C(=O)N3C)C(=O)O)cc1`: the IC50 (usually the concentration needed to halve the response being measured) in series [1] is 2 nM.

The compound `N=C(N)c1ccc(N2CC3(CCN(C(=O)CCCC(=O)O)CC3)NC2=O)cc1` registered an IC50 in series [1] of 751 nM.

With `CN1C(=O)N(c2ccc(C(=N)N)cc2)C(=O)C12CCN(C(=O)CCCC(=O)O)CC2`, the IC50 in [1] was 100 nM.

For the compound `CCOC(=O)CCNC(=O)N1CCC2(CC1)CN(c1ccc(C(=N)NO)cc1)C(=O)N2C`, the area under the curve (AUC) (in general, concentration integrated over time) in [2] was found to be 24 ng·h/mL.

Compound `N=C(N)c1ccc(N2CC3(CCN(C(=O)CC(=O)O)CC3)CC2=O)cc1` returned an IC50 in series [1] of 25000 nM.

In turn, `NC(=NN1CCOCC1)c1ccc(N2CCC3(CCN(C(=O)CCCC(=O)O)CC3)C2=O)cc1` showed an IC50 in [1] of 4180 nM.

In [1], `CN1C(=O)N(c2ccc(C(=N)N)cc2)CC12CCN(C(=O)NCCC(=O)O)CC2` had an IC50 of 400 nM.

For the compound `N=C(N)c1ccc(N2C(=O)NC3(CCN(C(=O)CCCC(=O)O)CC3)C2=O)cc1`, the IC50 in series [1] was determined as 21 nM.

In the case of `CN1C(=O)N(c2ccc(C(=N)N)cc2)CC12CCN(C(=O)CC(CC(=O)O)c1ccccc1)CC2` (centres undefined), the IC50 in [1] came out at 20 nM.

In the case of `CCCCOC(=O)N[C@@H](CCC(=O)N1CCC2(CC1)CCN(c1ccc(C(=N)NO)cc1)C2=O)C(=O)OCC`, the AUC in series [2] was found to be 184 ng·h/mL.

With `N=C(N)c1ccc(N2C(=O)CC3(CCN(C(=O)CCCC(=O)O)CC3)C2=O)cc1`, the IC50 in series [1] worked out at 430 nM.

`Cc1noc(C)c1S(=O)(=O)N[C@@H](CCC(=O)N1CCC2(CC1)CCN(c1ccc(C(=N)N)cc1)C2=O)C(=O)O`: the Bleeding time came out at 562.5 s with Mus musculus [3], 890.6 s with Mus musculus [4], 96.7 s with Mus musculus [5] and 196.5 s in the series with Mus musculus [6]. This compound also gave an IC50 in series [1] of 5 nM.

Consider `N=C(N)c1ccc(N2CC3(CCN(C(=O)NCCC(=O)O)CC3)CC2=O)cc1`, for which the IC50 in series [1] stood at 350 nM.

With `CN1C(=O)N(c2ccc(C(=N)N)cc2)CC12CCN(C(=O)CCCC(=O)O)CC2`, the IC50 in series [1] is 1020 nM.

Compound `N=C(N)c1ccc(N2CC3(CCN(C(=O)CCCC(=O)O)CC3)CC2=O)cc1` showed an IC50 in [1] of 650 nM.

In series [1], `C[C@H](CC(=O)O)CC(=O)N1CCC2(CC1)CCN(c1ccc(C(=N)N)cc1)C2=O` gave an IC50 of 5 nM.

`CC(C)(COC(=O)N1CCC2(CC1)CC(=O)N(c1ccc(C(=N)N)cc1)C2)C(=O)O` gave an IC50 in series [1] of 15000 nM.

`N=C(N)c1ccc(N2CCC3(CCN(C(=O)CC(CC(=O)O)c4ccccc4)CC3)C2=O)cc1` (centres undefined) returned an IC50 in series [1] of 90 nM.

As for `N=C(N)c1ccc(N2CCC3(CCN(CCCCC(=O)O)CC3)C2=O)cc1`, the IC50 in series [1] came out at 7800 nM.

For `CCOC(=O)CCNC(=O)N1CCC2(CC1)CCN(c1ccc(C(=N)NO)cc1)C2=O`, the AUC in series [7] is 565 ng·h/mL. Besides, the CI in the series listed under Canis familiaris amounted to 8.43 mL/min/kg. For the same compound, in series [8], the clearance is 5.12 mL/min/kg.

For the compound `Cc1noc(C)c1S(=O)(=O)N[C@@H](CCC(=O)N1CCC2(CC1)C(=O)N(c1ccc(C(=N)N)cc1)C(=O)N2C)C(=O)O`, the IC50 in [1] was 16 nM.

Turning to `CCOC(=O)CCNC(=O)N1CCC2(CC1)CC(=O)N(c1ccc(C(=N)NO)cc1)C2`, in series [2], the AUC came to 95.6 ng·h/mL.

As for `CCOC(=O)COCC(=O)N1CCC2(CC1)CCN(c1ccc(C(=N)NO)cc1)C2=O`, in series [2], the AUC amounted to 651 ng·h/mL. This compound also came in with a CI in the series listed under Canis familiaris of 3.28 mL/min/kg. Moreover, in series [8], the clearance is 2.7 mL/min/kg.

In series [1], `CCNC(=N)c1ccc(N2CCC3(CCN(C(=O)CCCC(=O)O)CC3)C2=O)cc1` gave a half-inhibitory concentration (IC50) of 841 nM.

In turn, `CN1C(=O)N(c2ccc(C(=N)N)cc2)C(=O)C12CCN(C(=O)NC(CC(=O)O)c1ccccc1)CC2` (centres undefined) had an IC50 in series [1] of 50 nM.

As for `CN1C(=O)N(c2ccc(C(=N)N)cc2)C(=O)C12CCN(C(=O)CC(CC(=O)O)c1ccccc1)CC2` (centres undefined), the IC50 in series [1] was determined as 32 nM.

Compound `CCCCOC(=O)N[C@@H](CCC(=O)N1CCC2(CC1)CC(=O)N(c1ccc(C(=N)N)cc1)C2=O)C(=O)O` gave an IC50 in [1] of 30 nM.

For `N=C(N)c1ccc(N2CCC3(CCN(C(=O)CC(=O)O)CC3)C2=O)cc1`, the IC50 in series [1] is 15800 nM.

For the compound `N=C(N)c1ccc(N2CCC3(CCN(C(=O)CCCC(=O)O)CC3)C2=O)cc1`, the IC50 is more than 50 µM in [9], more than 50 µM at Integrin alpha-V/beta-3, more than 50 µM in series [10] and 4 nM in [1].

In turn, `CCOC(=O)CCNC(=O)N1CCC2(CC1)C(=O)N(c1ccc(C(=N)NO)cc1)C(=O)N2C` displayed an AUC in series [2] of 60 ng·h/mL.

Turning to `CCOC(=O)CC(CC(=O)N1CCC2(CC1)CCN(c1ccc(C(=N)NO)cc1)C2=O)c1ccccc1` (centres undefined), the AUC in series [2] was 7.9 ng·h/mL.

For the compound `CCOC(=O)CCCC(=O)N1CCC2(CC1)CCN(c1ccc(C(=N)NO)cc1)C2=O`, the AUC in series [2] was 501 ng·h/mL. In the series listed under Canis familiaris, this compound yielded a CI of 6.44 mL/min/kg. The clearance in [8] is 6.51 mL/min/kg.

For `C[C@@H](CC(=O)O)CC(=O)N1CCC2(CC1)CCN(c1ccc(C(=N)N)cc1)C2=O`, the IC50 in [1] stood at 4 nM.

Consider `N=C(N)c1ccc(N2C(=O)CC3(CCN(C(=O)NCCC(=O)O)CC3)C2=O)cc1`, for which, in series [1], the IC50 came to 410 nM.

Turning to `N=C(N)c1ccc(N2CC3(CCN(C(=O)CCCCC(=O)O)CC3)CC2=O)cc1`, the IC50 in series [1] turned out to be 7300 nM.

In series [1], `CC(CC(=O)O)NC(=O)N1CCC2(CC1)CCN(c1ccc(C(=N)N)cc1)C2=O` (centres undefined) registered an IC50 of 4 nM.

As to `C[C@H](CC(=O)O)NC(=O)N1CCC2(CC1)CCN(c1ccc(C(=N)N)cc1)C2=O`, the IC50 in series [1] is 5 nM.

Compound `CCCCOC(=O)N[C@@H](CCC(=O)N1CCC2(CC1)CCN(c1ccc(C(=N)N)cc1)C2=O)C(=O)O` came in with an IC50 in series [1] of 5 nM.

For the compound `N=C(N)c1ccc(N2CCC3(CCN(C(=O)NCCC(=O)O)CC3)C2=O)cc1`, the IC50 is more than 50 µM at Integrin alpha-V/beta-3; 4 nM and 3.9 nM in [1].

As for `N=C(N)c1ccc(N2CCC3(CCN(C(=O)COCC(=O)O)CC3)C2=O)cc1`, the IC50 at Integrin alpha-V/beta-3 is more than 50 µM; in [1], 17 nM.

On to `CCCCOC(=O)N[C@@H](CCC(=O)N1CCC2(CC1)C(=O)N(c1ccc(C(=N)NO)cc1)C(=O)N2C)C(=O)OCC`, for which, in the series listed under Rattus norvegicus, the F result is reported as “Not detected”.

`N=C(N)c1ccc(N2CC3(CCN(C(=O)CCC(=O)O)CC3)CC2=O)cc1` yielded an IC50 in [1] of 10500 nM.

On to `N=C(N)c1ccc(N2CCC3(CCN(C(=O)CCC(=O)O)CC3)C2=O)cc1`, for which the IC50 in series [1] amounted to 5600 nM.

Compound `N=C(N)c1ccc(N2C(=O)NC3(CCN(C(=O)NCCC(=O)O)CC3)C2=O)cc1` registered an IC50 in series [1] of 329 nM.

Turning to `CCOC(=O)CCNC(=O)N[C@H]1CCN(c2ccc(C(=N)N)cc2)C1=O` [ORBOFIBAN], in [1], the IC50 came to 2.38 nM.

In the case of `CCOC(=O)COC1CCN(C(=O)[C@H](C)NC(=O)c2ccc(/C(N)=N/O)cc2)CC1` [SIBRAFIBAN], the IC50 in series [9] was more than 50 µM; on Integrin alpha-V/beta-3, more than 50 µM; in series [11], more than 50 µM; in [1], 1.14 nM.
